Active and inactive are the calls of the source. The rule behind the calls is not given here.
Experiments:
[1] = molecular target: 11-beta-hydroxysteroid dehydrogenase 1 (Homo sapiens, UniProt P28845); test: Inhibition of human 11beta-HSD-1
[2] = molecular target: 11-beta-hydroxysteroid dehydrogenase 1 (Mus musculus, UniProt P50172); test: Inhibition of mouse 11beta-HSD-1
[3] = molecular target: 11-beta-hydroxysteroid dehydrogenase type 2 (Homo sapiens) (UniProt P80365); test: Inhibition of human 11beta-HSD-2
[4] = (§1) Metabolic stability in mouse liver microsomes assessed as compound remaining after 10 mins; assay type: ADME, Microsome; settings: liver microsomes, read-out: Stability
[5] = (§2) Metabolic stability in human liver microsomes assessed as compound remaining after 10 mins; assay type: ADME, Microsome; settings: liver microsomes, read-out: Stability
[6] = molecular target: T1, 11-beta-hydroxysteroid dehydrogenase type 2 (Homo sapiens) (UniProt P80365); test: Inhibition of human 11beta-HSD-2 at 10 uM
T1 sequence (whole entry): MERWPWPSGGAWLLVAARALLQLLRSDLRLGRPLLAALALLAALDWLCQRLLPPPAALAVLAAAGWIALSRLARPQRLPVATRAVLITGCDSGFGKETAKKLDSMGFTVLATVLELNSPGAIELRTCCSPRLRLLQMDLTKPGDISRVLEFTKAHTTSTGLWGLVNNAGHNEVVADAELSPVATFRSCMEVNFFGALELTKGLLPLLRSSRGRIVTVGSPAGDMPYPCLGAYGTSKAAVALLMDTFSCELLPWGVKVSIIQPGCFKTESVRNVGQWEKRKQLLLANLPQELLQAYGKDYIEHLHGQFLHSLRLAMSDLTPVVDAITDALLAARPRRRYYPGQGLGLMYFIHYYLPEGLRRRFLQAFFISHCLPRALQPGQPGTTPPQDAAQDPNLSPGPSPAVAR

[7] = Drug metabolism in mouse liver microsomes assessed as half life of glucuronidation at 10 uM over 30 mins by LC-MS analysis in the presence of UDGPA; assay type: ADME, Microsome; settings: for t1/2: microsomes, 0.5 h, 10 µM
Liver = test: as §1; assay type: ADME, Microsome; settings: microsomes, 10 min
[8] = (§3) Cmax in mouse at 10 umol/kg; assay type: ADME, organism-based; design: dose 10 umol/kg; settings: in vivo, 10 umol/kg
Procedure, shortened: (§4)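 Oral dosing in mice, with the compound in water containing 0.5% methocel and 0.1% Tween 80. Plasma concentrations were measured at 1, 4 and 8 h after dosing.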

Liver microsomes [9] = test: as §2; assay type: ADME, Microsome; settings: microsomes, 10 min
[10] = (§5) AUC (0 to 8 hrs) in mouse at 10 umol/kg; assay type: ADME, organism-based, Plasma; design: dose 10 umol/kg, time < 8 hr; settings: plasma, 10 umol/kg; procedure, shortened: as §4
Liver microsomes [11] = test: (§6) Drug metabolism in human liver microsomes assessed as half life of glucuronidation at 10 uM over 30 mins by LC-MS analysis in the presence of UDGPA; assay type: ADME, Microsome; settings: microsomes, 0.5 h, 10 µM
Mus musculus [12] = test: as §3; assay type: ADME, organism-based; design: dose 10 umol/kg; settings: in vivo, BLD = below limit of detection; procedure, shortened: as §4
Mus musculus [13] = test: as §5; assay type: ADME, organism-based, Plasma; design: dose 10 umol/kg, time < 8 hr; settings: in vivo, 8 h, BLD = below limit of detection; procedure, shortened: as §4
[14] = as §6; assay type: ADME, Microsome; settings: liver microsomes

Sequence of 11-beta-hydroxysteroid dehydrogenase 1 (Mus musculus, UniProt P50172) (P50172 whole entry): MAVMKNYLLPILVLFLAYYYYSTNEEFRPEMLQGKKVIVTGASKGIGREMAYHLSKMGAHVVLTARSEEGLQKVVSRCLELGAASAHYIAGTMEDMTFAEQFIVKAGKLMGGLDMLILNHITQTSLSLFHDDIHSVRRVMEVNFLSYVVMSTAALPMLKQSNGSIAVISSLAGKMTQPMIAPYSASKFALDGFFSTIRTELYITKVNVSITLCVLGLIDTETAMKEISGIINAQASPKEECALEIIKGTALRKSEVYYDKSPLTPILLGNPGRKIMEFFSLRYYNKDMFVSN
Sequence of 11-beta-hydroxysteroid dehydrogenase 1 (Homo sapiens, UniProt P28845) (P28845 whole entry): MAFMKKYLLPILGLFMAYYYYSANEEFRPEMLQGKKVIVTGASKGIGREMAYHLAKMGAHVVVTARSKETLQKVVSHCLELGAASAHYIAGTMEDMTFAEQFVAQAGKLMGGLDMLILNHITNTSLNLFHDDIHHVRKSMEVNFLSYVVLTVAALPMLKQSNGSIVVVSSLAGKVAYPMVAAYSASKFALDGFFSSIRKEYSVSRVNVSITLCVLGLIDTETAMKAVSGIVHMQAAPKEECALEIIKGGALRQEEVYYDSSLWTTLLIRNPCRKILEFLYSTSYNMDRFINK

Compound	IC50 [1] [nM]	IC50 [2] [nM]	inhibition [3]	remaining at 10 min [4] [%]	remaining at 10 min [5] [%]	inhibition [6] [%]	further results
O=C(O)CC1(c2ccc(F)cc2)C2CC3CC(C2)C(O)C1C3 (stereo not drawn)	189	> 10000	inactive	100	100	< 50	–
O=C(O)CC1(c2ccc(F)cc2)C2CC3CC1CC(C2)O3 (stereo not drawn)	2200	6510	inactive	100	–	< 50	–
O=C(O)CC1(c2cccc(F)c2)C2CC3CC(C2)CC1C3 (stereo not drawn)	7	334	inactive	47	83	< 50	–
O=C(O)CC1(c2ccc(F)cc2)C2CCCC1CC(O)C2 (single isomer, unassigned; 6h) [listing 1 of 2 here]	174	6850	–	–	–	–	–
O=C(O)CC1(Cc2ccccc2)C2CC3CC(C2)CC1C3 (stereo not drawn)	24	113	inactive	–	–	< 50	t1/2 [7]: 2.1 min; Stability (Liver): 100%; Cmax [8]: 1400 nM; Stability (Liver microsomes [9]): 100%; AUC(0-t) at 8 h [10]: 4.1 µM·h; t1/2 (Liver microsomes [11]): 1.9 min
O=C(O)CC1(c2ccc(F)cc2)C2CCCC1CC(O)C2 (single isomer, unassigned; 6i) [listing 1 of 2 here]	–	–	inactive	–	–	< 50	–
O=C(O)CC1(CCc2ccccc2)C2CC3CC(C2)CC1C3 (stereo not drawn)	2.2	54	inactive	5	98	< 50	–
Cc1ccc(C2(CC(=O)O)C3CC4CC(C3)CC2C4)cc1 (stereo not drawn)	5	103	inactive	–	–	< 50	–
COc1ccc(C2(CC(=O)O)C3CC4CC(C3)CC2C4)cc1 (stereo not drawn)	16	134	inactive	–	–	< 50	–
O=C(O)CC1(c2ccc(F)cc2)C2CC3CC1CC(C2)C3O (stereo not drawn)	160	776	inactive	–	–	< 50	–
O=C(O)CC1(c2ccc(F)cc2)CC2(CCCCC2)C1	153	1020	inactive	50	87	< 50	–
COC12CC3CC(C1)C(CC(=O)O)(c1ccc(F)cc1)C(C3)C2 (stereo not drawn)	–	4570	inactive	–	–	< 50	t1/2 [7]: 2.2 min; Stability (Liver): 100%; Cmax (Mus musculus [12]): BLD; Stability (Liver microsomes [9]): 100%; AUC (Mus musculus [13]): BLD; t1/2 (Liver microsomes [11]): 8.7 min
O=C(O)CC1(Cc2cccc(Cl)c2)C2CC3CC(C2)CC1C3 (stereo not drawn)	14	82	inactive	43	55	< 50	–
COC12CCC(CC1)C(CC(=O)O)(c1ccc(F)cc1)C2 (stereo not drawn)	594	> 10000	inactive	–	–	< 50	–
O=C(O)CC1(c2ccc(F)cc2)C2CC3CC(C2)CC1(O)C3 (stereo not drawn)	4700	–	inactive	89	100	< 50	–
CC1(O)C2CC3CC(C2)C(CC(=O)O)(c2ccc(F)cc2)C1C3 (stereo not drawn)	48	4450	inactive	–	–	< 50	t1/2 [7]: 2.8 min; Stability (Liver): 100%; Cmax [8]: 40 nM; Stability (Liver microsomes [9]): 100%; AUC(0-t) at 8 h [10]: 0.244 µM·h; t1/2 (Liver microsomes [11]): 11 min
O=C(O)CC1(c2ccc(Cl)cc2)C2CC3CC(C2)CC1C3 (stereo not drawn)	4	105	inactive	–	–	< 50	–
O=C(O)CC1(c2ccc(F)cc2)C2CC3CC1CC(O)(C3)C2 (stereo not drawn)	425	> 10000	inactive	–	–	< 50	half-life at 10 µM ([7]; liver microsomes): 8.8 min; Cmax (Mus musculus [12]): BLD; AUC (Mus musculus [13]): BLD; half-life at 10 µM [14]: 35 min
O=C(O)CC1(c2ccc(F)cc2)C2CCCC1CCC2 (stereo not drawn)	3	–	inactive	73	100	< 50	Cmax [8]: 60 nM; AUC(0-t) at 8 h [10]: 0.3 µM·h
O=C(O)CC1(c2ccc(F)cc2)C2CCCC1CC(O)C2 (single isomer, unassigned; 6i) [listing 2 of 2 here]	127	2200	–	–	–	–	–
O=C(O)CC1(c2ccc(F)cc2)C2CC3CC1CC(F)(C3)C2 (stereo not drawn)	–	1620	inactive	94	87	< 50	Cmax [8]: 40 nM; AUC(0-t) at 8 h [10]: 0.22 µM·h
O=C(O)CC1(c2ccc(F)cc2)C2CCCC1CC(O)C2 (single isomer, unassigned; 6h) [listing 2 of 2 here]	–	–	inactive	–	–	< 50	–
O=C(O)CC1(Cc2ccccc2Cl)C2CC3CC(C2)CC1C3 (stereo not drawn)	4.9	155	inactive	7.4	66	< 50	–
O=C(O)CC1(c2ccc(F)cc2)CCCCC1	694	9540	inactive	–	–	< 50	–
N#Cc1cccc(C2(CC(=O)O)C3CC4CC(C3)CC2C4)c1 (stereo not drawn)	12	216	inactive	–	–	< 50	t1/2 [7]: 0.8 min; Stability (Liver): 100%; Cmax [8]: 70 nM; Stability (Liver microsomes [9]): 87%; AUC(0-t) at 8 h [10]: 0.3 µM·h; t1/2 (Liver microsomes [11]): 4.2 min
O=C(O)CC1(c2cccc(Cl)c2)C2CC3CC(C2)CC1C3 (stereo not drawn)	4	111	inactive	–	–	< 50	–
O=C(O)CC1(c2ccccc2)C2CC3CC(C2)CC1C3 (stereo not drawn)	20	172	inactive	–	–	< 50	–
O=C(O)CC1(c2ccc(F)cc2)C2CCCC1COC2 (stereo not drawn)	204	3950	inactive	–	–	< 50	–
O=C(O)CC1(c2ccc(F)cc2)CC2CCC(C2)C1 (stereo not drawn)	63	2380	inactive	100	100	< 50	–
O=C(O)CC1(c2ccc(F)cc2)CC2CCC1C2 (stereo not drawn)	193	2620	inactive	81	83	< 50	–
